These results are taken from ChEMBL document CHEMBL4513216, “Probing the Open Global Health Chemical Diversity Library for Multistage-Active Starting Points for Next-Generation Antimalarials” (ACS Infect Dis, 2020).

This data set can be described thus: Toxicity liver stage against HepG2, at 10uM. Particulars: human, HepG2-A16-CD81EGFP cells; read-out: INHIBITION
Further details: test concentration 10 uM, cell line HepG2-A16-CD81EGFP. It is filed as cell-based. An outline of the steps:
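Uninfected HepG2-A16-CD81EGFP cells, 3 × 10^3 per well, 1536-well, plated on prespotted compound at 10 μM final, parasite-free screening media added to match infected plates; puromycin 10 μM positive, DMSO 0.5% negative; run in parallel with 48 h PbLuc assay at 37 °C, 5% CO2; viability by CellTiter-Glo luminescence, normalized to controls.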
In the case of `CC1Cn2c(nc3c2c(=O)[nH]c(=O)n3C)O1` (configuration not stated), the cytotoxicity at 10 µM came out at 1.26%. On to `COC(=O)CNC(=O)N1CCN(c2nc3ccccc3n2C)CC1`, for which the cytotoxicity at 10 µM is -9.46%. In the case of `CC(C)(C)OCC1CN(Cc2cccs2)S(=O)(=O)c2cnccc2O1` (configuration not stated) it was 2.89%. In the case of `CN1C[C@H](O)[C@]2(CCN(C(=O)NCc3ccccc3)C2)S1(=O)=O` it was 4.53%; in that of `CCCC(O)CN1CCC(=O)N(CC2CC2)Cc2cc3c(cc21)OCO3` (configuration not stated), -1.89%.

Consider `O=C(O)Cn1ccc(=O)c2ccc(Cl)cc21`, for which the cytotoxicity at 10 µM was -7.76%. The same measure for `COCC(=O)N(Cc1ccc2cc[nH]c2c1)C1CC1`: -5.54%; for `CC(C)n1cc(C(=O)NC2CCS(=O)(=O)C2)c2ccccc2c1=O` (configuration not stated): 1.85%. Consider `CC(C)c1sc(Cl)nc1C(=O)N1CCN(Cc2ccccc2)CC1`, for which the cytotoxicity at 10 µM is -2.7%.

With `CCCc1noc(C2CC(=O)N(Cc3ccccc3)C2)n1` (configuration not stated), the cytotoxicity at 10 µM was -2.62%. The same measure for `O=C(Cc1cccs1)N1CCC2(CCCN(CC3CCOCC3)C2)C1` (configuration not stated): -144%; for `CCCS(=O)(=O)N1CCC2(CC1)CN(C(=O)N(C)C)c1ccccc12`: -108%. With `Cc1nc([C@H]2C[C@@H]3CCN(Cc4cnn(C)c4)C[C@H]3O2)sc1C`, the cytotoxicity at 10 µM was -1.96%. In the case of `COc1ncnc2c1CCN(Cc1cccc(C)n1)CC2` it was -146%; in that of `CC(C)c1cc2c(O)nc(CSCC(=O)NCc3ccccn3)nc2s1`, -5.29%; in that of `COc1cc(Cl)c(C)cc1-n1nnc(C(=O)O)c1C`, -8.29%. Turning to `COc1cc2ncn(CC(=O)NCCCN(C)C)c(=O)c2cc1OC`, the cytotoxicity at 10 µM is 10%.

In the case of `O=C1CC(c2ccccc2)c2c(n3ccsc3nc2=O)N1` (configuration not stated), the cytotoxicity at 10 µM is -4.74%.

With `O=C(C1CCOC1)N1CC[C@@H](O)[C@@H]1Cc1ccccc1` (some centres not stated), the cytotoxicity at 10 µM came to 9.34%. The same measure for `O=C(c1ccc(Cl)cc1)N1CCCn2nnc(Cn3cccn3)c2C1`: -10.3%; for `Clc1cccc(-n2cnnn2)c1N1CCCC1`: 9.35%; for `COC(=O)C1=NOC(Cc2cc(OC)c3c(c2)OCO3)C1` (configuration not stated): 5.82%. The same measure for `Cc1nn(C)c2c(N3CCN(C(=O)c4ccccc4)CC3)ncnc12`: 10.9%.

As for `COc1ccccc1OCCN(C)Cc1c(C2CC2)[nH]c2ncccc12`, the cytotoxicity at 10 µM turned out to be 5.62%. For `CC1(c2[nH]ncc2C(N)=O)CCN(S(=O)(=O)c2ccccc2)CC1`, the cytotoxicity at 10 µM was -1.29%.

Take `CN1CCN(c2nc(O)cc(Cc3ccccc3F)n2)CC1`: the cytotoxicity at 10 µM is -5.08%. In the case of `CCN1CCN(c2nc(O)cc(Cc3ccccc3F)n2)CC1` it was -1.83%. For the compound `Cc1nc2cc(C(=O)N3CCn4c(nnc4C4CC4)C3)ccc2s1`, the cytotoxicity at 10 µM was -1.41%. Turning to `C[C@]12CCCCN(C(=O)c3ccccn3)[C@H]1CCCC(=O)N2`, the cytotoxicity at 10 µM was -20.1%. In the case of `Cc1n[nH]c(C)c1-c1cnc(C2CCN(S(C)(=O)=O)CC2)cn1` it was -1.57%. Regarding `CNc1cc(C)nc(C2CN(Cc3cncs3)CCO2)c1` (configuration not stated), the cytotoxicity at 10 µM is -12.3%. Turning to `Cc1cc(-c2cnc(NC3CCCC3)nc2-c2ccc(C)o2)on1`, the cytotoxicity at 10 µM is -22.4%.

For `CC(=O)N1CCCC1c1cncc(Oc2ccc(F)cc2)n1` (configuration not stated), the cytotoxicity at 10 µM is -15.8%. Turning to `Cc1ccc(C(=O)N2CCOC(c3nc(-c4ncccn4)no3)C2)cc1` (configuration not stated), the cytotoxicity at 10 µM is -19.9%.

For the compound `CC(C)(C)C(=O)N1CCC(c2nc(O)cc(-c3ccncc3)n2)CC1`, the cytotoxicity at 10 µM was -22%. The same measure for `COc1ccc2nc(C3CC3)cc(C(=O)NCc3ncnn3C)c2c1`: -8.06%; for `O=C(NCCc1nncn1C1CC1)C1(Cc2ccccc2)CCC1`: 7.87%; for `COc1ccccc1CCNC(=O)CNCC1CN(C)CCO1` (configuration not stated): 1.49%. The same measure for `CC(C)(CNC(=O)Nc1cccc(-c2cccs2)c1)C(N)=O`: -9.99%; for `COCCN1CCC(NC(=O)NCC2(c3cccc(F)c3)CC2)C1` (configuration not stated): 5.59%. In the case of `CCOCC(=O)Nc1ccc(-n2ccc(C(N)=O)n2)cc1` it was -5.27%; in that of `CN(c1ccc2ccccc2c1)S(=O)(=O)c1cc(C(=O)O)cs1`, 1.2%; in that of `Cc1ccc(-c2cc(CN3CCc4cnc(C)nc4C3)on2)cc1`, 4.88%. For `N#Cc1ccc(C(=O)NCC2(N3CCOCC3)CCCC2)nc1`, the cytotoxicity at 10 µM is 8.96%. Regarding `COCCN(CCOC)C(=O)c1cccc(Cn2nc(C)cc2C)c1`, the cytotoxicity at 10 µM was -8.22%. As for `COCc1nn(Cc2ccc(Cl)s2)c(=O)o1`, the cytotoxicity at 10 µM was determined as 1.97%.

Regarding `COC(=O)N1CCC(NC(=O)CC(C)CCc2ccccc2)CC1` (configuration not stated), the cytotoxicity at 10 µM is 4.6%. As to `CCC(CC)c1cc(CNC(=O)N2CCOCC2CC)on1` (configuration not stated), the cytotoxicity at 10 µM is -5.59%.

With `O=C1CN(Cc2nnc(-c3ccc(Br)cc3)o2)CCN1`, the cytotoxicity at 10 µM was 2.55%. In the case of `NC(=O)CCOc1nc(-c2ccccc2Cl)no1` it was -1.64%; in that of `CCOCCCC(=O)NCc1cn2cc(Br)ccc2n1`, 2.73%; in that of `CCc1cc(NCc2ccccc2CN2CCCC2)n2ncnc2n1`, 5.42%. In the case of `CCCN1CCN(C(=O)c2scnc2C)CC1` it was -0.73%. For the compound `O=C(NCCCOCC1CC1)Nc1cccnc1N1CCOCC1`, the cytotoxicity at 10 µM was determined as 5.55%. With `CC(Oc1ccccc1C(F)(F)F)C(=O)NCC(N)=O` (configuration not stated), the cytotoxicity at 10 µM was -8.38%. As to `Cc1nc2ccccc2n1Cc1cc(C(=O)NC2CCOC2)no1` (configuration not stated), the cytotoxicity at 10 µM was 4.45%. For the compound `Cc1ccc(CNC(=O)CC2C(=O)NCCN2Cc2ccccc2C)s1` (configuration not stated), the cytotoxicity at 10 µM was -7.98%. `COc1ccc2c(c1)OCC(Cc1ccnc(N)n1)C2` (configuration not stated): the cytotoxicity at 10 µM is -0.651%. With `CN(C)Cc1ccccc1CN(C)C(=O)c1ccoc1`, the cytotoxicity at 10 µM is -11.8%. The same measure for `O=C(NC1CC(=O)N(C2Cc3ccccc3C2)C1)c1ccoc1` (configuration not stated): -2.4%; for `Cc1ccc2[nH]c(-c3cn(C4CCNCC4)nn3)nc2c1C`: -4.92%. In the case of `COC(=O)[C@@H](Nc1nc(C2CCCC2)nc2c1cnn2C)[C@@H](C)O` it was -50%.

`COCCN(Cc1ccccc1Cl)C(=O)c1c(C)cc(C)[nH]c1=O`: the cytotoxicity at 10 µM is -5.6%. The same measure for `Cc1ccc(Oc2ncccc2CNC2CCCCC2)cn1`: -8.59%. As for `CCSCCC(=O)N1CCc2[nH]nc(COc3ccccc3)c2C1`, the cytotoxicity at 10 µM was -2.19%.

Take `O=C(Cc1cc(F)cc(Cl)c1)N[C@@H]1CCNC[C@H]1O`: the cytotoxicity at 10 µM was -3.66%. With `CCCn1cc(C(=O)NC(CC(=O)O)c2ccco2)c(C)n1` (configuration not stated), the cytotoxicity at 10 µM was -61.4%. In the case of `O=C(C1CCC1)N1CCc2[nH]cnc2C12CCN(C1CCOCC1)CC2` it was -2.4%. In the case of `Cc1nccn1C1(C(=O)O)CCN(Cc2ccc3nsnc3c2)CC1` it was -4.97%; in that of `O=C(NCC(F)(F)F)C1CCC(=O)N(C2CCCC2)C1` (configuration not stated), -8.77%; in that of `CN(C)c1nc(NCc2ccccc2Cn2cccn2)ncc1F`, 54.4%. Consider `CN(C)CCNC(=O)c1cnc2c(c1)nc(-c1ccccc1Cl)n2C`, for which the cytotoxicity at 10 µM was determined as 10.6%. In the case of `Cc1ccc([C@@H]2CN(S(=O)(=O)c3cccs3)C[C@H]2N(C)C)cc1` it was -3.12%; in that of `CC(C)c1cc(C(F)(F)F)n2nc(CCC(=O)O)nc2n1`, 5.97%. In the case of `COc1cccc(OC)c1C(=O)N1CCN(c2ccccc2F)CC1` it was -5.22%; in that of `Cc1cncc(C2CCCN(C(=O)c3c[nH]c(=O)[nH]c3=O)C2)n1` (configuration not stated), 1.92%; in that of `CCc1nc2n(n1)CC(NCc1cnn(-c3ccccc3)n1)CC2` (configuration not stated), -3.01%. Take `CCC(=O)N(C)C1CCN(Cc2ncc(C)c(OC)c2C)CC1`: the cytotoxicity at 10 µM was -9.86%. The same measure for `CCc1ncncc1C(=O)N1CCN(Cc2c(C)noc2C)CC1`: -13.8%; for `Cc1nc(C)n(CC2CCCN2CC(=O)Nc2cc(C(C)C)no2)n1` (configuration not stated): -0.292%. In the case of `CN(CCc1ccc(F)cc1)Cc1nc2c(cnn2C)c(=O)[nH]1` it was -1.69%; in that of `CCc1nc(C2CCCN2C(=O)c2ccoc2C)no1` (configuration not stated), -11.6%. Regarding `O=C(CN1CCC(c2ccnn2CCO)CC1)NCc1cccs1`, the cytotoxicity at 10 µM is -10.4%. The same measure for `CCCc1cc(C(=O)N2CCCC(n3ccnc3C)C2)[nH]n1` (configuration not stated): -15.6%; for `Cc1ccn(-c2ccc(C(=O)N3CCCC(C(N)=O)C3)cc2)n1` (configuration not stated): -5.38%; for `Cc1cc(C)n(C2CN(CC(=O)NCC(C)(C)N3CCOCC3)C2)n1`: -3.42%. In the case of `Cn1cc(N2CCCC(NCc3cccc4c3OCCCO4)C2)cn1` (configuration not stated) it was -8.58%; in that of `CCc1nc(C2CCCN2C(=O)CCCn2cccn2)no1` (configuration not stated), -13.1%. For the compound `CCN1CC(C(=O)NCc2ccccc2-n2cccn2)CC1=O` (configuration not stated), the cytotoxicity at 10 µM came to 3.2%. `Cc1n[nH]c(C2CN(C(=O)c3cc(C4CC4)[nH]n3)CCO2)n1` (configuration not stated): the cytotoxicity at 10 µM turned out to be 0.192%. As to `CCC(=O)NCCCn1c(-c2cccnc2C)cc2cccnc21`, the cytotoxicity at 10 µM is 3.84%. In the case of `Cc1cc(Oc2ccccc2F)nc(C2CCCCN2)n1` (configuration not stated) it was 8.44%; in that of `Cn1cc(C(=O)N2CC[C@@H]3[C@@H]2CCN3Cc2cccnc2)cn1`, 3.06%; in that of `Cc1ccc2c(n1)N(CCN(C)C)CCN(C(=O)c1ccc[nH]1)C2`, 6.59%. The same measure for `CCN(C)c1ncnc2c1CCN(Cc1csc(C)n1)CC2`: -1.13%; for `Cn1cnc2c1C(COCC1CC1)CN(C(=O)Cc1ccsc1)C2` (configuration not stated): -2.67%. On to `CCC12CN3CC(CC)(CN(C1)C3c1[nH]c(=O)[nH]c(=O)c1C)C2=O` (configuration not stated), for which the cytotoxicity at 10 µM was 12.5%.
